Test results as given in ChEMBL document CHEMBL1121813, “Dihydrochalcone sweeteners. A study of the atypical temporal phenomena” (1981).

Assays:
Assay type in all cases: functional
Homo sapiens [1] = species on record: Homo sapiens; assay: Number of taste judgments per compound
Homo sapiens [2] = species on record: Homo sapiens; assay: Experimentally determined perceived intensity of compound at a concentration of 2000 ppm (mean value)
How it was run: (§1)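 Trained human sensory panel of judges tasted aqueous solutions of the compound. Samples had to be ≥95 weight % pure (HPLC, proton titration, Karl Fischer), non-mutagenic in five Salmonella typhimurium strains with and without microsomal activation, and non-toxic in a single-oral-dose mouse test. Perceived intensity (Ip) was read from time–intensity curves at 4- or 6-s intervals and averaged. Outliers at the 95% level were rejected by t-value. Values reported as mean (2Sm).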

Homo sapiens [3] = species on record: Homo sapiens; assay: Percentage of judgments reporting an aftertaste at a concentration of 2000 ppm and character thereof
How it was run: (§2)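 Trained judges tasted aqueous solutions of the compounds, which had to be ≥95 weight percent pure and to have passed mutagenicity and single oral dose toxicity screening. The value is the percentage of panel judgments reporting an aftertaste. Where given, its character is recorded as sweet, bitter or bitter-sweet.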

Homo sapiens [4] = species on record: Homo sapiens; assay: Experimentally determined perceived intensity of compound at a concentration of 690 ppm (mean value); how it was run: as §1
Homo sapiens [5] = species on record: Homo sapiens; assay: Percentage of judgments reporting an aftertaste at a concentration of 720 ppm and character thereof
Homo sapiens [6] = species on record: Homo sapiens; assay: Salty character at a concentration of 720 ppm (mean value)
Homo sapiens [7] = species on record: Homo sapiens; assay: Sweet / Bitter character at a concentration of 720 ppm (mean value); 50/50
Homo sapiens [8] = species on record: Homo sapiens; assay: Bitter character at a concentration of 720 ppm (mean value)
How it was run: (§3)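 Trained human panel tasted aqueous solutions. Each judge reported whether there was an aftertaste and its character (sweet, bitter or bitter-sweet). The value is the percentage of judgments reporting a bitter aftertaste.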

Homo sapiens [9] = species on record: Homo sapiens; assay: Intensity calculated on a molar basis relative to a 0.25 M sucrose solution at a concentration of 720 ppm (mean value)
How it was run: (§4)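 Trained human judges tasted aqueous solutions of the test compound; compounds were first required to be ≥95 weight percent pure and free of mutagenicity (five Salmonella typhimurium strains, ± microsomal activation) and of single oral dose mouse toxicity. Molar intensity I_m = perceived intensity × (0.25 M sucrose / compound molar concentration). The mean is reported with 2S_m limits; outliers were rejected at 95% confidence by t-value.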

Homo sapiens [10] = species on record: Homo sapiens; assay: Experimentally determined perceived intensity of compound at a concentration of 720 ppm (mean value); how it was run: as §1
Homo sapiens [11] = species on record: Homo sapiens; assay: Sour character at a concentration of 720 ppm (mean value)
Homo sapiens [12] = species on record: Homo sapiens; assay: Sweet character at a concentration of 720 ppm (mean value)
Homo sapiens [13] = species on record: Homo sapiens; assay: Other taste character at a concentration of 720 ppm (mean value)
How it was run: (§5)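 Trained human sensory panel (Swartz method) tasted dilute aqueous solutions of the compounds, which had to be ≥95 weight percent pure and free of mutagenicity and toxicity. Taste character is reported as the mean value with 2S_m limits. Data deviating excessively at the 95% confidence level were rejected by the t-value method.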

Homo sapiens [14] = species on record: Homo sapiens; assay: Intensity calculated on a weight basis relative to an 85500 ppm sucrose solution at a concentration of 720 ppm (mean value)
How it was run: (§6)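 Trained human panel tasted aqueous solutions of purity-checked (≥95 weight percent) compounds cleared for mutagenicity and mouse oral toxicity. Weight-basis intensity I_w = perceived intensity × (85500 ppm sucrose / compound concentration in ppm). The mean is reported with 2S_m limits; data deviating excessively at 95% confidence were rejected by the t-value method.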

Homo sapiens [15] = species on record: Homo sapiens; assay: Experimentally determined perceived intensity of compound at a concentration of 1000 ppm (mean value); how it was run: as §1
Homo sapiens [16] = species on record: Homo sapiens; assay: Percentage of judgments reporting an aftertaste at a concentration of 1000 ppm and character thereof; how it was run: as §2
Homo sapiens [17] = species on record: Homo sapiens; assay: Salty character at a concentration of 250 ppm (mean value); how it was run: as §5
Homo sapiens [18] = species on record: Homo sapiens; assay: Sour character at a concentration of 250 ppm (mean value); how it was run: as §5
Homo sapiens [19] = species on record: Homo sapiens; assay: Other taste character at a concentration of 250 ppm (mean value); how it was run: as §5
Homo sapiens [20] = species on record: Homo sapiens; assay: Bitter character at a concentration of 250 ppm (mean value); how it was run: as §3
Homo sapiens [21] = species on record: Homo sapiens; assay: Intensity calculated on a molar basis relative to a 0.25 M sucrose solution at a concentration of 250 ppm (mean value); how it was run: as §4
Homo sapiens [22] = species on record: Homo sapiens; assay: Percentage of judgments reporting an aftertaste at a concentration of 250 ppm and character thereof; how it was run: as §2
Homo sapiens [23] = species on record: Homo sapiens; assay: Experimentally determined perceived intensity of compound at a concentration of 250 ppm (mean value); how it was run: as §1
Homo sapiens [24] = species on record: Homo sapiens; assay: Sweet / Bitter character at a concentration of 250 ppm (mean value); 69/31
Homo sapiens [25] = species on record: Homo sapiens; assay: Sweet character at a concentration of 250 ppm (mean value); how it was run: as §5
Homo sapiens [26] = species on record: Homo sapiens; assay: Intensity calculated on a weight basis relative to an 85500 ppm sucrose solution at a concentration of 250 ppm (mean value); how it was run: as §6
Homo sapiens [27] = species on record: Homo sapiens; assay: Sweet character at a concentration of 1090 ppm (mean value)
Homo sapiens [28] = species on record: Homo sapiens; assay: Intensity calculated on a molar basis relative to a 0.25 M sucrose solution at a concentration of 1090 ppm (mean value); how it was run: as §4
Homo sapiens [29] = species on record: Homo sapiens; assay: Sour character at a concentration of 1090 ppm (mean value)
Homo sapiens [30] = species on record: Homo sapiens; assay: Experimentally determined perceived intensity of compound at a concentration of 1090 ppm (mean value); how it was run: as §1
Homo sapiens [31] = species on record: Homo sapiens; assay: Other taste character at a concentration of 1090 ppm (mean value)
How it was run: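 Trained human panel tasted aqueous solutions of each compound. Aftertaste is scored as the percentage of judgments reporting one, with its character coded sweet (s), bitter (b) or bitter-sweet (bs).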

Homo sapiens [32] = species on record: Homo sapiens; assay: Percentage of judgments reporting an aftertaste at a concentration of 1090 ppm; how it was run: as §2
Homo sapiens [33] = species on record: Homo sapiens; assay: Bitter character at a concentration of 1090 ppm (mean value); how it was run: as §3
Homo sapiens [34] = species on record: Homo sapiens; assay: Intensity calculated on a weight basis relative to an 85500 ppm sucrose solution at a concentration of 1090 ppm (mean value); how it was run: as §6
Homo sapiens [35] = species on record: Homo sapiens; assay: Sweet / Bitter character at a concentration of 1090 ppm (mean value)
Homo sapiens [36] = species on record: Homo sapiens; assay: Salty character at a concentration of 1090 ppm (mean value)

COc1ccc(/C=C/C(=O)c2ccc(OCC(=O)[O-])cc2O)cc1O.[Na+]
Judgments (Homo sapiens [1]): 1 | IP (Homo sapiens [2]): 0

COc1ccc(CNC(=O)c2c(O)cc(OCC(=O)[O-])cc2O)cc1O.[Na+]
Judgments (Homo sapiens [3]): 0 | Judgments (Homo sapiens [1]): 1 | IP (Homo sapiens [2]): 0

COc1ccc(/C=C/C(=O)c2c(O)cc(OCC(=O)[O-])cc2O)cc1O.[Na+]
Judgments (Homo sapiens [1]): 1 | IP (Homo sapiens [4]): 0

COc1ccc(CCC(=O)c2c(O)cc(OCCCN)cc2O)cc1O
Judgments (Homo sapiens [1]): 1 | Judgments (Homo sapiens [5]): 100 | Taste character (Homo sapiens [6]): 0 | Taste character (Homo sapiens [7]): 50 | Taste character (Homo sapiens [8]): 50 | IM (Homo sapiens [9]): 190 | IP (Homo sapiens [10]): 1.5 | Taste character (Homo sapiens [11]): 0 | Taste character (Homo sapiens [12]): 50 | Taste character (Homo sapiens [13]): 0 | IW (Homo sapiens [14]): 180

COc1ccc(CCC(=N)c2c(O)cc(OCC(=O)[O-])cc2O)cc1O.[Na+]
Judgments (Homo sapiens [3]): 0 | Judgments (Homo sapiens [1]): 1 | IP (Homo sapiens [2]): 0

COc1ccc(CNC(=O)c2c(O)cc(O)cc2O)cc1O
IP (Homo sapiens [15]): 0 | Judgments (Homo sapiens [1]): 1 | Judgments (Homo sapiens [16]): 0

COc1ccc(CCC(=O)c2c(O)cc(OC(CCCO)C(=O)[O-])cc2O)cc1O.[Na+] (stereo unspecified)
Taste character (Homo sapiens [17]): 0 | Taste character (Homo sapiens [18]): 0 | Taste character (Homo sapiens [19]): 0 | Taste character (Homo sapiens [20]): 31 | IM (Homo sapiens [21]): 43 | Judgments (Homo sapiens [1]): 4 | Judgments (Homo sapiens [22]): 0 | IP (Homo sapiens [23]): 0.1 | Taste character (Homo sapiens [24]): 69 | Taste character (Homo sapiens [25]): 69 | IW (Homo sapiens [26]): 34

COc1ccc(C2CC(=O)c3c(O)cc(OCCCS(=O)(=O)[O-])cc3O2)cc1O.[K+] (stereo unspecified)
Taste character (Homo sapiens [27]): 75 | IM (Homo sapiens [28]): 50 | Taste character (Homo sapiens [29]): 0 | IP (Homo sapiens [30]): 0.5 | Judgments (Homo sapiens [1]): 1 | Taste character (Homo sapiens [31]): 0 | Judgments (Homo sapiens [32]): 0 | Taste character (Homo sapiens [33]): 25 | IW (Homo sapiens [34]): 40 | Taste character (Homo sapiens [35]): 75 | Taste character (Homo sapiens [36]): 0
